# Assay outcomes: PubChem, several laboratories
# Compounds with a hit are over-represented: about 3.1% of the library has one in this group of screens.
# Beta cell apopt – blocks beta cell apoptosis. INS-1E cytokine-induced death, ATP luminescence, 48 h; percent of positive-control rescue, neutral wells zero. 300,000 tested, 0.8% active. protection from apoptosis, % (test concentration not listed). AID 435005;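 active = Every replicate reaches about 75%, or at least half do and their mean reaches it too, limit read from the data; inconclusive = At least half of replicates reach the limit but their mean does not; inactive = Under half of replicates reach the limit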;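 also: higher means more ATP so stronger rescue from cytokine killing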
# Calb FLC – C. albicans growth modulation with fluconazole. 300,000 tested, 0.57% active. C. albicans CaCi-2 (fluconazole-resistant clinical isolate) + fluconazole, Alamar Blue growth, 48 h. growth inhibition, % (no concentration beside the values);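 active = growth inhibition above about 58% in most replicates, limit read from the data, passing the limit was not always enough; inconclusive = exactly half the replicates above a set limit; inactive = most replicates below a set limit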;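 also: all wells also contain fluconazole at 8 µg/ml as a sub-toxic cotreatment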
# CSC inhib – cancer stem cell inhibition. 300,000 tested, 1.1% active. inhibition, % at 7.5 µM. cancer stem cell-like cells viability, luminescence. AID 2717; in the data active = inhibition above about 75%; inconclusive = no clear call, values can overlap the other calls; tested in HMLE shEcad cells
# Bfl-1 A1 inh – inhibitors of the anti-apoptotic protein A1, read as caspase activation; MEF A1-2A-BIM cells, Caspase-Glo 3/7 luminescence, 3 h; percent of clofoctol response, vehicle zero; caspase activation, % (test concentration not listed); 330,000 tested, 0.066% active; AID 2462;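 active = over half of replicate activation scores above 10%, or exactly half above 10 with the replicate mean above 10; inconclusive = replicate mean below 10 yet half the replicates above 10; inactive = over half of replicates below 10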
# H9c2 TAG inh – reduces triacylglycerol accumulation in H9c2 cells; Nile Red lipid (TAG) fluorescence; cells loaded with 200 µM oleic acid; inhibition, % at 12.5 µM; 230,000 tested, 0.66% active;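 active = pattern-corrected inhibition of lipid staining of at least 50% with the nuclear-stain viability signal not falling by more than 50%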
# T cruzi inh – blocks replication of Trypanosoma cruzi | T. cruzi beta-gal in NIH3T3, luminescence, 90 h | inhibition, % (test concentration not listed) | 300,000 tested, 1.4% active;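 active = mean inhibition across valid replicates above about 55%, limit read from the data; inconclusive = mean below that limit but half or more replicates reach it; inactive = mean below it, under half of replicates reach it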;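 also: signal also drops with host cell toxicity which is not excluded here; higher percent means less beta-gal luminescence so fewer parasites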
#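 compound dosing = single 50 nL compound addition per well in DMSO | material = NIH/3T3 host cells with β-galactosidase reporter T. cruzi | input = 5,000 host fibroblasts per well | timing = ≥90 h infection period, 3 h prior cell attachment | read-out basis = percent inhibition of parasite-derived β-gal signal | detection = GalScreen β-gal luminescence, detergent lysis, 60 min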
# Hits are given with their value; i = inactive; ? = inconclusive; nt = not tested or not shown.
SMILES,Beta cell apopt,Calb FLC,CSC inhib,Bfl-1 A1 inh,H9c2 TAG inh,T cruzi inh
CCCS(=O)(=O)NC(=O)C1(C)CCN(C(=O)c2ccc(C(F)(F)F)cc2)C1 (stereo not given),nt,nt,nt,nt,i,nt
Cc1ccc(O)c(C2=NNC(c3ccc(Cl)cc3)C2)c1 (stereo not given),i,78,i,i,i,i
Cc1cccc(S(=O)(=O)NC(=O)C2(C)CCN2C(=O)CC2CCCCC2)c1 (stereo not given),nt,nt,nt,nt,i,nt
Cc1nc2nc(C)n(CCN3CCOCC3)c(=O)c2c(-c2cccc([N+](=O)[O-])c2)c1C(=O)CCCCCCCCCCN1CCC(c2ccccc2)(c2ccccc2)CC1,nt,nt,nt,nt,127,nt
CC(=O)N1c2ccccc2S(=O)(=O)c2c1ccc1ccccc21,nt,nt,nt,nt,i,nt
COc1ccc(-c2cc(C3CCN(CC(O)C(F)(F)F)CC3)[nH]n2)cc1 (stereo not given),nt,i,nt,i,nt,i
CC(Nc1nc(-c2ccncc2)nc2ccccc12)c1ccccc1 (stereo not given),i,i,i,i,nt,61
CCc1ccc(NC(=O)NNC(=O)c2cc3ccccc3cc2O)cc1,i,?,i,i,i,i
COc1ccc(-n2c(-c3ccc(Br)cc3)c[n+]3c2CCc2ccccc2-3)cc1,104,i,i,i,i,60
Cc1onc(-c2ccccc2)c1C(=O)NC(=S)NNC(=O)c1ccncc1,i,i,i,i,nt,i
OCCN1CCN(C(=S)NC2CCCC2)CC1,i,88,i,i,i,i
C/C(=N\Nc1cccc(Cl)c1)c1ccncc1,i,i,i,i,i,59
Cc1ccc(C(C(=O)NCC2CCCO2)N(Cc2ccccc2)C(=O)c2ccc(-c3ccccc3)[nH]2)o1 (stereo not given),i,i,i,i,i,i
COc1ccccc1N(CC(=O)Nc1cccc(C(F)(F)F)c1)S(C)(=O)=O,nt,i,i,i,i,i
COc1ccc(NC(=O)c2ccc(COc3ccccc3OC)o2)cc1OC,i,i,i,i,i,i
CN1/C(=C\P(=O)(N(C)C)N(C)C)C(C)(C)c2ccccc21,87,i,i,i,nt,62
Cc1cccn2c(=O)c3cc(C(N)=S)c(=N)n(CCCN4CCOCC4)c3nc12,i,i,i,i,i,i
CCOC(=O)c1cc2c(=O)n3ccccc3nc2n(C)c1=NC(=O)c1c(-c2c(F)cccc2Cl)noc1C,i,i,i,i,i,i
OC(COc1cccc2ccccc12)CN1CCN(c2ccccc2Cl)CC1 (stereo not given),i,i,114,i,nt,i
CCN(CC)CCNC(Cc1ccccc1)c1cccc(OC)c1 (stereo not given),nt,nt,nt,nt,i,nt
N#CC(c1cccc(Cl)c1)c1ccc2c(C(F)(F)F)cc(C(F)(F)F)nc2n1 (stereo not given),114,i,107,i,i,i
CCCCCc1ccc(OCCOCCn2c[n+](C)c3ccccc32)c(CCCCC)c1,nt,104,nt,nt,nt,i
O=C(c1ccc(Cn2c(=O)[nH]c3ccccc3c2=O)cc1)N1CCN(c2ccc(F)cc2)CC1,i,63,i,i,i,i
OC(COc1ccccc1F)CN1CCC(Cc2ccccc2)CC1 (stereo not given),nt,i,i,i,nt,i
COc1ccc(C2/C=C\CN(C(=O)c3ccccc3)[C@H](Cc3ccccc3)C(=O)N2Cc2ccc(F)cc2)cc1 (stereo not given in full),94,i,i,i,i,i
SMILES,Beta cell apopt,Calb FLC,CSC inhib,Bfl-1 A1 inh,H9c2 TAG inh,T cruzi inh
O=C(Nc1cccc(C(F)(F)F)c1)Oc1ccc(Cl)c2cccnc12,115.5,i,i,i,nt,69.4
CCC(C)C(CO)NCCCn1cnc2c(SC)ncnc21 (stereo not given),nt,nt,nt,nt,i,nt
CC(C)=CCC/C(C)=C/CNC(=O)C[C@H]1C[C@H](C(=O)N2CCOCC2)[C@@]2(CCC3CCCC3)c3[nH]c4cc(-c5ccco5)ccc4c3CCN2C1=O,nt,nt,nt,nt,62,nt
COc1ccc(C2CC(c3ccc4ccccc4c3)=NN2C(=O)CNC2CCCCC2)cc1 (stereo not given),i,i,i,i,i,80
Nc1nc(NCCCN2CCOCC2)nc(Nc2cccc(Cl)c2)c1[N+](=O)[O-],i,i,i,i,i,i
CC(=O)C1=NN(c2ccccc2)C(c2ccc3c(c2)OCO3)N1c1ccccc1 (stereo not given),i,i,i,i,i,i
N#C/C(=C\c1c[nH]c2ccc(Br)cc12)c1ccccn1,i,i,78.6,i,nt,i
CCc1n[nH]c(=S)n1/N=C/c1cc(OC)cc([N+](=O)[O-])c1O,i,i,i,i,nt,68
S=C(NCCN1CCOCC1)NC1CCCC1,i,51,i,i,i,i
CC(c1ccccc1)N1C(=O)/C(=C/c2ccncc2)SC1=S (stereo not given),nt,i,85.4,i,i,i
